# Only some compounds are listed: those with a hit (about 1.5% of all), similar ones and a draw of the others.
# APJ ag: agonists of human APJ apelin receptor; P35414; CHO-K1 APJ PathHunter beta-arrestin, luminescence; 0% DMSO wells, 100% apelin; activation, % at 20 µM; actives 0.11% (n = 330,000); AID 2520;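 active = activation more than six SD over the plate average, tested at 20 µM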;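 also: 0% = DMSO alone and 100% = apelin-13 at 10 nM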
#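 assay system = CHO-K1 APJ beta-arrestin complementation cell line | input = cell density 1000 per well | dosing = compound 20 µM once, DMSO 1% | timing = compound 90 min 25 °C, reagent 1 h | measured by = luminescence from split beta-galactosidase complementation, Galacton Star/Emerald II substrate | read-out basis = APJ agonist activity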
# CXCR6 inh: blocks human CXCR6 beta-arrestin recruitment; O00574; CHO-K1 PathHunter CXCR6 beta-arrestin, luminescence; inhibition, % at 20 µM; actives 0.36% (n = 360,000); in the data active = inhibition above about 34%, passing the limit was not always enough;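 also: antagonist mode with CXCL16 agonist at 10 nM final; 0% = 10 nM CXCL16 with DMSO and 100% = unstimulated wells without agonist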
# CCR6 antag: CCR6 (human) receptor antagonism; CHO-K1 CCR6 PathHunter beta-arrestin, luminescence, CCL20-stimulated; actives 0.49% (n = 340,000); AID 493098; inhibition, % at 20 µM;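 active = compounds whose inhibition of the agonist-driven luminescence signal at 20 µM reaches about 50%, limit read from the data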;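 also: cells stimulated with CCL20 at 14 nM final; plate controls were DMSO with CCL20 for no effect and DMSO without agonist for full effect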
# EBI2 antag: blocks human EBI2 receptor beta-arrestin signaling; P32249; EBI2 beta-arrestin recruitment, luminescence, 7a,25-OHC stimulated; actives 0.81% (n = 360,000); inhibition, % at 5 µM; in the data active = inhibition above about 38%;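 also: enzyme fragment complementation signal reports receptor beta-arrestin coupling in cells; 0% = agonist plus DMSO wells and 100% = wells without agonist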
# Target sequence (P32249 whole entry, looked up, the tested form may be a part): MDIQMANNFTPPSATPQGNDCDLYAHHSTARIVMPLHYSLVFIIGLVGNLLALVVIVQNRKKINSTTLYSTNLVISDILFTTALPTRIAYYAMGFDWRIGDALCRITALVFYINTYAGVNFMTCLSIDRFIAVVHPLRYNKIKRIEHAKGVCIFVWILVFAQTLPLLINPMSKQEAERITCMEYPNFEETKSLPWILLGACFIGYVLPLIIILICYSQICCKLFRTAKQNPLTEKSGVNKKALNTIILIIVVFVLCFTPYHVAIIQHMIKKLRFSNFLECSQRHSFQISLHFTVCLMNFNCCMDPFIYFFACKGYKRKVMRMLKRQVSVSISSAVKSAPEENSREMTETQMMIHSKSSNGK
# APJ antag: antagonists of human APJ apelin receptor; P35414; CHO-K1 APJ beta-arrestin complementation, luminescence; inhibition, % at 20 µM; actives 0.32% (n = 330,000);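 active = inhibition above about 40% at 20 µM, limit read from the data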;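 also: cells challenged with 10 nM apelin-13 agonist together with compound; plate controls were apelin-13 plus DMSO wells for no effect and DMSO wells lacking apelin-13 for full effect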
# CXCR6 confirm: confirmation of human CXCR6 receptor antagonists; shares compounds with CXCR6 inh; CHO-K1 CXCR6 PathHunter beta-arrestin, luminescence; inhibition, % at 20 µM; actives 65% (n = 700); AID 602409;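 active = mean inhibition over four retests above 40%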;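 also: receptor stimulated with 10 nM CXCL16 agonist; beta-galactosidase fragment complementation upon beta-arrestin recruitment to receptor; plate controls were CXCL16 plus DMSO for no effect and DMSO without CXCL16 for full effect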
# * marks the source's active call; other numbers are inactive results; · = no result shown.
SMILES,APJ ag,CXCR6 inh,CCR6 antag,EBI2 antag,APJ antag,CXCR6 confirm
CC(SC(=S)N(C)Cc1cccs1)C(=O)O (configuration not stated),3,-4,10,-1,1,·
CC(C)c1ccc(NC(=O)CN(C)C2=NS(=O)(=O)c3ccccc32)cc1,·,-3,·,-8,·,·
CCCCCCCCCCOC(=O)Cn1c(COc2ccc(Cl)cc2)[n+](C)c2ccccc21,-3,41*,13,12,37,-8
CN1C(=O)/C(=N/OC(=O)c2ccccc2)c2ccccc21,-4,40*,44,-9,31,35
O=C(COC(=O)c1cc([N+](=O)[O-])ccc1N1CCOCC1)Nc1ccccc1OC(F)F,9,-1,15,2,-59,·
COc1ccc(N2c3ccccc3CN(Cc3ccccc3)[C@@H](C)[C@H]2Cc2cccnc2)cc1,·,2,·,2,·,·
CC(=O)C1=CCC(c2cccc3ccccc23)N(S(=O)(=O)c2ccc(C)cc2)C1 (configuration not stated),·,5,·,11,·,·
Nc1cc(=O)[nH]c(SCC(=O)Nc2ccc(Cl)c(Cl)c2)n1,-4,43*,3,1,-3,5
O=c1c2ccccc2sn1-c1ccccc1,2,86*,76*,13,-12,16
Nc1nnc(SCC(=O)OCC(=O)c2ccccc2Br)s1,0,49*,13,-4,4,9
COc1ccc(-c2cc(C(=O)N3CCN(Cc4ccccc4)CC3)no2)cc1OC,-2,-12,-8,-18,-27,·
CC(O)C1CCC2C3CCC4CC(O)CCC4(C)C3C(=O)CC12C (configuration not stated),·,3,8,-3,·,·
CC1=C(CO)C(=O)OC([C@@H](C)C2CC[C@H]3C4C[C@H]5O[C@]56[C@@H](O)C=CC(=O)[C@]6(C)C4CC[C@]23C)C1 (some centres not stated),·,44*,41,55*,·,48*
CCOc1cc(Br)c(Br)c(C=Nc2ccc(NC(C)=O)cc2)c1O,-5,42*,19,20,31,70*
O=C(NCC(c1ccco1)N1CCc2ccccc2C1)c1ccccc1 (configuration not stated),4,3,14,-4,23,·
CC(C)N1C(=O)S/C(=C\c2ccc(-c3ccc(Cl)c(C(=O)O)c3)o2)C1=O,-3,-4,-3,-10,16,·
CCCc1cc(NCc2ccccn2)n2c(nc3ccccc32)c1C#N,3,59*,2,-38,-20,-1
C[C@H]1Cn2cnc(C(=O)Nc3cccc(Cl)c3)c2C(=O)N1,·,-2,·,-3,·,·
Cc1ccc(/C=C/C(=O)N2CC(C)CC(C)C2)o1 (configuration not stated),-1,76*,27,4,29,6
CCc1nc2c(OCc3ccc(F)c(F)c3)cccn2c1N(C)C(=O)c1ccc(C)cc1,·,4,·,19,·,·
Cc1cccc(N=Cc2cc(Br)cc(Cl)c2O)c1,-1,54*,28,-12,-11,38
Cc1ccc(NC(=O)c2ccc(Nc3c([N+](=O)[O-])cc([N+](=O)[O-])cc3[N+](=O)[O-])cc2)cc1,-1,43*,71*,81*,35,56*
CCC(c1nnnn1-c1ccc2c(c1)OCCO2)N1CCN(C/C=C/c2ccccc2)CC1 (configuration not stated),·,-9,·,18,·,·
CC(=O)Nc1ccc(N=Cc2c(O)c(C(=O)Nc3ccccc3)cc3ccccc23)cc1,3,·,-19,·,-29,·
CCNC(=O)C1(C)CCCN1C(=O)c1c(F)cccc1F (configuration not stated),·,-8,·,-2,·,·
CCCCNC(=O)c1nc(-c2cccs2)oc1-c1ccc(Cl)cc1,·,·,·,-51,·,·
COc1cccc(-c2csc(N3CCN(C(=O)Nc4ccccc4OC)CC3)n2)c1,-4,68*,-7,-2,-5,-8
O=C1Nc2ccc(F)cc2C12Nc1ccccc1-c1nnc(SCc3ccccc3)nc1O2 (configuration not stated),-12,5,30,19,32,·
O=C(/C=C/c1cccc([N+](=O)[O-])c1)c1ccc([N+](=O)[O-])o1,·,95*,105*,9,·,98*
CCCC(=O)OCCNc1cc(SCCC(=O)OC)c2nonc2c1[N+](=O)[O-],-4,50*,62*,-9,20,63*
